Results: ChEMBL document CHEMBL4145451, “1,3,5-triazaspiro[5.5]undeca-2,4-dienes as selective Mycobacterium tuberculosis dihydrofolate reductase inhibitors with potent whole cell activity” (Eur J Med Chem, 2018)
Values after ≈ are worked out from the molar mass of the structure shown.

Legend:
[1] = system: Mycobacterium tuberculosis; experiment: Antimycobacterial activity against GFP-fused Mycobacterium tuberculosis H37Rv after 7 days BacTiter-Glo assay; assay type: functional; conditions: 168 h
Dihydrofolate reductase [2] = target: T1, Dihydrofolate reductase (Mycobacterium tuberculosis, UniProt P9WNX1); experiment: Inhibition of Mycobacterium tuberculosis H37Rv DHFR expressed in Escherichia coli BL21(DE3) assessed as reduction in consumption of NADPH using DHF as substrate preincubated for 1 min followed by DHF addition and measured for 2 mins by spectrophotometric method
T1 sequence (P9WNX1 whole entry): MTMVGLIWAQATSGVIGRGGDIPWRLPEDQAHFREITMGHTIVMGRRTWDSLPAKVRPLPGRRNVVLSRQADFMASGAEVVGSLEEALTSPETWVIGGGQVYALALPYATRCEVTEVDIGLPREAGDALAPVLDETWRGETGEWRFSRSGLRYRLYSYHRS

Dihydrofolate reductase [3] = target: T1, Dihydrofolate reductase; experiment: Inhibition of Mycobacterium tuberculosis His-tagged DHFR assessed as reduction in consumption of NADPH using DHF as substrate measured every 30 secs over 6 mins by spectrophotometric method
[4] = system: Mycobacterium tuberculosis; experiment: Antimycobacterial activity against Mycobacterium tuberculosis H37Rv after 10 days by broth dilution method; assay type: functional; conditions: 240 h
How it was run: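 Broth microdilution. Mid-log cultures (OD600 0.4–0.6) were diluted and added to 2-fold serial compound dilutions in DMSO, giving a final 5 × 10^5 CFU/mL in 7H9-albumin-dextrose-catalase-glycerol-Tween 80. Plates were sealed and incubated at 37 °C for 10 days with shaking at 80 rpm. OD600 was read; MIC50 and MIC90 are the lowest concentrations giving 50% and 90% growth inhibition. Rifampicin and DMSO served as controls. Means of 3 independent experiments.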

[5] = Cytotoxicity against human HepG2 cells assessed as reduction in cell viability by MTS assay; assay type: cell-based
How it was run: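 HepG2 cells were grown in DMEM with 10% heat-inactivated FBS at 37 °C and 5% CO2, then exposed to 2-fold serially diluted compound. Viability was read by MTS absorbance at 490 nm. CC50 is the concentration giving a 50% viability drop, taken from the absorbance-versus-concentration plot. Triton X-100 was the positive control. Means of 3 independent experiments.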

[6] = Hemolytic activity in human RBC after 24 hrs; assay type: ADME, cell-based, Erythrocyte; conditions: red blood cells (erythrocytes), read-out: LC50
How it was run: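 Red blood cells were PBS-washed and resuspended at 10^6/mL, then incubated 24 h with compound. After centrifugation at 1000 g for 10 min, supernatant absorbance was read at 540 nm. PBS served as the negative control and 0.1% Triton X-100 as the positive control. Reported as LC50.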

[7] = Selectivity index, ratio of CC50 for cytotoxicity against human HepG2 cells to MIC90 for antimycobacterial activity against Mycobacterium tuberculosis H37Rv; assay type: toxicity, cell-based; conditions: HepG2 cells versus Mycobacterium tuberculosis H37Rv, read-out: Selectivity Index
How it was run: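 H37Rv grown to mid-log (OD600 0.4–0.6), 5 × 10^5 CFU/mL, in supplemented 7H9 with 2-fold compound dilutions (DMSO), 10 days at 37 °C shaken. MIC90 is the lowest concentration giving 90% inhibition by OD600. HepG2 cells in DMEM/10% FBS are exposed to 2-fold dilutions, and CC50 (50% viability loss) is read by MTS absorbance at 490 nm. SI = CC50/MIC90. Means of 3 independent experiments.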

Dihydrofolate reductase [8] = target: T2, Dihydrofolate reductase (Homo sapiens, UniProt P00374); experiment: Inhibition of recombinant human DHFR assessed as reduction in consumption of NADPH using DHF as substrate measured every 30 secs over 6 mins by spectrophotometric method
T2 sequence (P00374 whole entry): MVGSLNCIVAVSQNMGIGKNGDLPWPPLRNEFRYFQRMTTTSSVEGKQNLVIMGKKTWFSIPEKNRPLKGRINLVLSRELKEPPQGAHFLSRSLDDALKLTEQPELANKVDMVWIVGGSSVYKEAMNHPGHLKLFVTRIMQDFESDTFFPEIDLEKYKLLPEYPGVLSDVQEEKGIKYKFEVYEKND

[9] = Selectivity index, ratio of IC50 for inhibition of recombinant human DHFR to IC50 for inhibition of Mycobacterium tuberculosis His-tagged DHFR
How it was run: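 Spectrophotometric DHFR assay at room temperature in 0.15 M potassium phosphate, pH 7, with 50 µM DHF, 60 µM NADPH and 1.5 × 10^-3 units recombinant human DHFR or 0.3 ng/mL recombinant Mtb DHFR, plus serial inhibitor concentrations in DMSO. NADPH use is followed at 340 nm every 30 s for 6 min. Slope versus uninhibited gives % inhibition, and IC50 comes from log-dose curves. SI = human IC50 / Mtb IC50.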

[10] = Aqueous solubility of compound in pH 7.4 solution after 90 mins by UV method; assay type: physicochemical; conditions: aqueous solution pH 7.4, pH 7.4
How it was run: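 Compound was diluted from a 10 mM DMSO stock to final 3.13–100 µM in 45 mM ethanolamine/potassium dihydrogen phosphate/potassium acetate buffer, pH 7.4. After 90 min at room temperature the solution was filtered and diluted with acetonitrile and buffer. Absorbance was read at 330 nm.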

[11] = Half life in male rat liver microsomes at 3 uM preincubated for 5 mins followed by NADPH addition measured up to 45 mins by LC-MS/MS analysis; assay type: ADME, microsome
How it was run: (§1)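 Compound (final 3 µM) was incubated with male or female rat liver microsomes (0.3 mg protein/mL) in 0.1 M phosphate pH 7.4. After a 5 min pre-incubation at 37 °C, NADPH (final 1 mM) was added to start the reaction. Samples were taken at 0, 5, 10, 15, 30 and 45 min and the remaining compound was quantified by LC-MS.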

[12] = Half life in female rat liver microsomes at 3 uM preincubated for 5 mins followed by NADPH addition measured up to 45 mins by LC-MS/MS analysis; assay type: ADME, microsome; how it was run: as §1
[13] = Intrinsic clearance in male rat liver microsomes at 3 uM preincubated for 5 mins followed by NADPH addition measured up to 45 mins by LC-MS/MS analysis; assay type: ADME, microsome; conditions: read-out: CLH; how it was run: as §1
[14] = Intrinsic clearance in female rat liver microsomes at 3 uM preincubated for 5 mins followed by NADPH addition measured up to 45 mins by LC-MS/MS analysis; assay type: ADME, microsome; conditions: read-out: CLH; how it was run: as §1
[15] = system: Mycobacterium tuberculosis; experiment: Antimycobacterial activity against Mycobacterium tuberculosis H37Rv by resazurin dye based two-fold dilution assay; assay type: functional
Dihydrofolate reductase [16] = target: T1, Dihydrofolate reductase; experiment: Inhibition of Mycobacterium tuberculosis H37Rv DHFR assessed as reduction in consumption of NADPH using DHF as substrate incubated for 3 mins measured for 2 mins by spectrophotometric method
[17] = Cytotoxicity against African green monkey Vero cells by MTT assay; assay type: cell-based; conditions: chlorocebus sabaeus
Dihydrofolate reductase [18] = target: T2, Dihydrofolate reductase; experiment: Inhibition of human DHFR assessed as reduction in consumption of NADPH using DHF as substrate incubated for 3 mins measured for 2 mins by spectrophotometric method
[19] = system: Mycobacterium tuberculosis; experiment: Antimycobacterial activity against Mycobacterium tuberculosis H37Rv infected in human THP1 cells after 5 days by Steady-Glo luminescence assay; assay type: functional; conditions: 120 h
Dihydrofolate reductase [20] = target: T1, Dihydrofolate reductase; experiment: Inhibition of Mycobacterium tuberculosis H37Rv DHFR expressed in Escherichia coli assessed as reduction in consumption of NADPH using DHF as substrate by fluorescence method
Dihydrofolate reductase [21] = target: T2, Dihydrofolate reductase; experiment: Inhibition of human DHFR assessed as reduction in consumption of NADPH using DHF as substrate by fluorescence method
Dihydrofolate reductase [22] = target: T2, Dihydrofolate reductase; experiment: Inhibition of human DHFR
A549 = experiment: Cytotoxicity against human A549 cells; assay type: cell-based

SMILES: CCOC(=O)CC[C@H](NC(=O)c1ccc(N(C)Cc2cnc3nc(N)nc(N)c3n2)cc1)C(=O)OCC
- MIC90 [1]: 0.6 µM (≈ 0.306 µg/mL)
- IC50 (Dihydrofolate reductase [2]): 30 nM

SMILES: Cl.NC1=NC2(CCCCC2)N(Cc2cn(CCCCCOc3ccc4oc(=O)ccc4c3)nn2)C(N)=N1
- IC50 (Dihydrofolate reductase [3]): > 100000 nM

SMILES: Cl.NC1=NC2(CCCCC2)N(c2ccc(OCc3cn(CCCCOc4ccc5ccc(=O)oc5c4)nn3)cc2)C(N)=N1
- MIC50 [4]: 0.01 µM
- MIC90 [4]: 0.025 µM
- CC50 [5]: > 100 µM
- HC50 at 24 h [6]: > 100 µM
- selectivity ratio [7]: > 4000
- IC50 (Dihydrofolate reductase [3]): 820 nM
- IC50 (Dihydrofolate reductase [8]): 15.3 µM
- Ratio IC50 [9]: 18.7
- solubility at 1.5 h [10]: 95.8 µM
- half-life at 3 µM [11]: 59 min
- half-life at 3 µM [12]: 114 min
- microsomal CLint at 3 µM [13]: 39.2 µL/min/mg
- microsomal CLint at 3 µM [14]: 20.4 µL/min/mg

SMILES: Nc1nc(N)nc(-c2ccc(OCc3ccc(Cl)cc3)cc2)n1
- MIC [15]: 1.76 µM (≈ 0.577 µg/mL)
- IC50 (Dihydrofolate reductase [16]): 5.17 µM
- CC50 [17]: 333 µM
- IC50 (Dihydrofolate reductase [18]): 83.3 µM

SMILES: Cl.NC1=NC2(CCCCC2)N(c2ccc(OCc3cn(CCCc4ccccc4)nn3)cc2)C(N)=N1
- IC50 (Dihydrofolate reductase [3]): 5820 nM
- IC50 (Dihydrofolate reductase [8]): 3.67 µM
- Ratio IC50 [9]: 0.63

SMILES: Cl.NC1=NC2(CCCCC2)N(c2ccc(OCc3cn(CCCOc4ccc5ccc(=O)oc5c4)nn3)cc2)C(N)=N1
- MIC50 [4]: 0.01 µM
- MIC90 [4]: 0.025 µM
- CC50 [5]: > 100 µM
- HC50 at 24 h [6]: > 100 µM
- selectivity ratio [7]: > 4000
- IC50 (Dihydrofolate reductase [3]): 1340 nM
- IC50 (Dihydrofolate reductase [8]): 12 µM
- Ratio IC50 [9]: 8.95
- solubility at 1.5 h [10]: > 100 µM
- half-life at 3 µM [11]: 83.2 min
- half-life at 3 µM [12]: 271 min
- microsomal CLint at 3 µM [13]: 27.8 µL/min/mg
- microsomal CLint at 3 µM [14]: 8.6 µL/min/mg

SMILES: COC(=O)CC[C@H](NC(=O)c1ccc(N(C)Cc2cnc3nc(N)nc(N)c3n2)cc1)C(=O)OC
- MIC90 [1]: 0.2 to 0.4 µM (≈ 0.0965 to 0.193 µg/mL)
- IC50 (Dihydrofolate reductase [2]): 50 nM

SMILES: Cc1c(Cc2ccccc2Br)cnc2nc(N)nc(N)c12
- MIC90 [19]: 1.3 µM (≈ 0.447 µg/mL)
- IC50 (Dihydrofolate reductase [20]): 8.2 nM
- IC50 (Dihydrofolate reductase [21]): 7.6 nM

SMILES: NC1=NC2(CCCCC2)N(Cc2ccc(Cl)cc2)C(N)=N1
- IC50 (Dihydrofolate reductase [22]): > 100 µM
- IC50 (A549): > 100 µM

SMILES: COc1ccc(-c2nc3c(N)nc(N)nc3nc2C(C)C)cc1
- MIC90 [19]: 2.9 µM (≈ 0.9 µg/mL)
- IC50 (Dihydrofolate reductase [20]): 54.5 nM
- IC50 (Dihydrofolate reductase [21]): 382 nM

SMILES: Nc1nc(N)nc(-c2ccc(OCc3cccc(Cl)c3)cc2)n1
- MIC [15]: 1.57 µM (≈ 0.515 µg/mL)
- IC50 (Dihydrofolate reductase [16]): 5.62 µM
- CC50 [17]: 387 µM
- IC50 (Dihydrofolate reductase [18]): 72.5 µM

SMILES: N#Cc1ccc(Cn2ccc3c4c(N)nc(N)nc4ccc32)cc1
- MIC90 [19]: 0.5 µM (≈ 0.157 µg/mL)
- IC50 (Dihydrofolate reductase [20]): 10.1 nM
- IC50 (Dihydrofolate reductase [21]): 6.8 nM
